In ChEMBL document CHEMBL1134500, “Investigations of new lead structures for the design of selective estrogen receptor modulators” (J Med Chem, 2001):

Columns and labels:
[1] = target: Estrogen receptor (Bos taurus) (UniProt Q9XSB5+P49884); assay: Displacement of 17-beta-[3H]-estradiol from estrogen receptor relative to 17-beta-estradiol; type: protein assay
Outline: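 Competitive binding with calf uterine cytosol as receptor source and 17β-[3H]estradiol (0.723 pmol per tube) as tracer. Compounds were dissolved in ethanol, diluted in TRIS buffer to six to eight concentrations and incubated overnight at 4 °C. Free ligand was removed with dextran-charcoal (90 min, 4 °C), then supernatant was scintillation counted. Nonspecific binding was set with 2 nmol estradiol. RBA = ratio of 50%-inhibiting concentrations (estradiol/sample) × 100%.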

[2] = target: T1, Estrogen receptor (Homo sapiens) (UniProt P03372); assay: Transcriptional activation in MCF-7-2a cells expressing estrogen receptor alpha at 10e-6 M; type: functional, cell-based
T1 sequence (whole entry): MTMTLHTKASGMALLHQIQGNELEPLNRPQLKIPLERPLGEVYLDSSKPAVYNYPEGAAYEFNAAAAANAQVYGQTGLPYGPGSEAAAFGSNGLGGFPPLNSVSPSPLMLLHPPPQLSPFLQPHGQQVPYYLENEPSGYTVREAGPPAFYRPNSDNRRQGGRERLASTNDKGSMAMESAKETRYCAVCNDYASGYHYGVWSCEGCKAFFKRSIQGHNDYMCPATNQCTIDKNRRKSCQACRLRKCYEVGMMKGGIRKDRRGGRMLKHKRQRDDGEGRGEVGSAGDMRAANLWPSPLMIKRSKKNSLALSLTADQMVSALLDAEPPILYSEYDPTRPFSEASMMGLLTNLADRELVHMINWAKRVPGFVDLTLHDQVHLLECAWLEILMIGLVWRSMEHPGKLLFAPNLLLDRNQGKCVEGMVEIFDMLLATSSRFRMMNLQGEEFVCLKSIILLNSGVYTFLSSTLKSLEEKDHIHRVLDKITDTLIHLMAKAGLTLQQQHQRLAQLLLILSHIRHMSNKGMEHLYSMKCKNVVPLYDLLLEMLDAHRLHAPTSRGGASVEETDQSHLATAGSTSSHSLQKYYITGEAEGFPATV
Outline: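 MCF-7-2a cells were precultured one week in DMEM with L-glutamine, antibiotics and dextran/charcoal-treated BCS (50 mL/L), then seeded in six-well plates. After 24 h compounds were added (10^-5 to 10^-10 M final) and cells incubated 50 h, then lysed 20 min at room temperature. Luciferase luminescence (RLU) was read for 10 s and normalized to Bradford protein.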

RBA [1] | Activation [2] | SMILES
< 0.02% | 20% | Oc1ccc([C@H]2NCCN[C@H]2c2c(Cl)cc(O)cc2Cl)c(Cl)c1
0% | 6% | COc1ccc([C@H]2N=CN[C@H]2c2c(Cl)cc(OC)cc2Cl)c(Cl)c1
0% | 6% | COc1ccc(-c2[nH]cnc2-c2c(Cl)cc(OC)cc2Cl)c(Cl)c1

Second part, the compound before the results:

SMILES | RBA [1] | Activation [2]
N[C@H](c1ccc(O)cc1Cl)[C@@H](N)c1c(Cl)cc(O)cc1Cl | 1.5% | 98%
COc1ccc([C@H]2NCCN[C@H]2c2c(Cl)cc(OC)cc2Cl)c(Cl)c1 | 0% | 3%
COc1ccc([C@@H](N)[C@@H](N)c2c(Cl)cc(OC)cc2Cl)c(Cl)c1 | 0% | 0%
Oc1ccc(-c2[nH]cnc2-c2c(Cl)cc(O)cc2Cl)c(Cl)c1 | 0.1% | 27%
